According to PubChem BioAssay AID540305 (Sanford-Burnham Center for Chemical Genomics, 2011):
Active and inactive are the calls of the source.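 Rule for the calls: active = mean EC50 at or below 20 µM; inactive = the rest.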

The compounds below were run against CHO-XBP1 luciferase reporter, IRE1-XBP1 activation, luminescence (assay: IRE1-XBP1 adaptive UPR arm activators, SAR follow-up, counter-screen for UPR apoptotic arm activator project, CHO-XBP1 cells, luminescence (AID 540305)).
Procedure, shortened: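 Medium – F12 plus 10% FBS · System – CHO cells with IRE1-XBP1 luciferase reporter · Amount – 1000 cells/well · Benchmarks – 10 µg/mL tunicamycin versus DMSO only · Detection – luciferase luminescence using Steady-Glo reagent · Times – overnight plating, 6 h compound treatment at 37 °C · Dosing – dose series, DMSO ≤1%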
In the case of `CC1CCN(S(=O)(=O)c2ccc(NC(=O)c3ccc([N+](=O)[O-])o3)cc2)CC1`, the EC50 is reported as > 80 µM (inactive).
With `O=C(Nc1ccc(S(=O)(=O)N2CCOCC2)cc1)c1ccc(Br)o1` the EC50 was > 80 µM (inactive).
For `O=C(Nc1nc2ccccc2s1)c1ccccn1`, the EC50 was > 80 µM (inactive).
For `O=C(Nc1ccc(S(=O)(=O)N2CCOCC2)cc1)c1ccc([N+](=O)[O-])s1`, the EC50 was > 80 µM (inactive).
`O=C(Nc1ccc(S(=O)(=O)c2ccccc2)cc1)c1ccc([N+](=O)[O-])o1` was tested, and the EC50 was > 80 µM (inactive).
`O=C(Nc1ccc(S(=O)(=O)N2CCCC2)cc1)c1ccc([N+](=O)[O-])o1` was tested, and the EC50 was > 80 µM (inactive).
With `CC1(C)CCN(S(=O)(=O)c2ccc(NC(=O)c3ccc([N+](=O)[O-])o3)cc2)CC1` the EC50 was > 80 µM (inactive).
With `Fc1cc(F)c2nc(NCc3ccccn3)sc2c1` the EC50 was > 80 µM (inactive).
For `O=C(Nc1nc2c(F)cc(F)cc2s1)c1ccccc1`, the EC50 was > 80 µM (inactive).
For `O=C(Nc1ccc(S(=O)(=O)N2CCOCC2)cc1)c1ccc([N+](=O)[O-])o1`, the EC50 was > 80 µM (inactive).
`O=C(Nc1nc2ccccc2s1)c1cccnc1` was tested, and the EC50 was > 80 µM (inactive).
For `O=C(Nc1nc2c(F)cccc2s1)c1ccccn1`, the EC50 was > 80 µM (inactive).
For `O=C(Nc1ccc(S(=O)(=O)N2CCC(O)CC2)cc1)c1ccc([N+](=O)[O-])o1`, the EC50 was > 80 µM (inactive).
`O=C(Nc1ccc(S(=O)(=O)N2CCOCC2)cc1)c1ccc([N+](=O)[O-])cc1` was tested, and the EC50 was > 80 µM (inactive).
With `Cc1ccc(C(=O)Nc2ccc(S(=O)(=O)N3CCOCC3)cc2)o1` the EC50 was > 80 µM (inactive).
With `O=C(Nc1cccc(S(=O)(=O)N2CCOCC2)c1)c1ccco1` the EC50 was > 80 µM (inactive).
For `O=C(Nc1nc2ccc(F)cc2s1)c1ccccn1`, the EC50 was > 80 µM (inactive).
With `O=C(Nc1ccc(S(=O)(=O)C2CCCCC2)cc1)c1ccc([N+](=O)[O-])o1` the EC50 was > 80 µM (inactive).
With `O=C(Nc1ccc(C(=O)N2CCOCC2)cc1)c1ccco1` the EC50 was > 80 µM (inactive).
For `O=C(Nc1nc2c(F)cc(F)cc2s1)c1ccncc1`, the EC50 was > 80 µM (inactive).
With `O=C(Nc1ccc(S(=O)(=O)N2CCCCC2)cc1)c1ccc([N+](=O)[O-])o1` the EC50 was > 80 µM (inactive).
In the case of `O=C(Nc1nc2c(F)cc(F)cc2s1)c1ccccn1`, the EC50 is reported as > 80 µM (inactive).
For `O=C(Nc1ccc(S(=O)(=O)N2CCNCC2)cc1)c1ccc([N+](=O)[O-])o1`, the EC50 was > 80 µM (inactive).
In the case of `O=C(Nc1ccc(S(=O)(=O)N2CCOCC2)cc1)c1ccccc1`, the EC50 is reported as > 80 µM (inactive).
In the case of `O=C(Nc1nc2c(F)cc(F)cc2s1)c1cccnc1`, the EC50 is reported as > 80 µM (inactive).
For `O=C(Nc1ccc(S(=O)(=O)N2CCOCC2)cc1)c1cccs1`, the EC50 was > 80 µM (inactive).
`Cc1cc(C)c2nc(NC(=O)c3ccccn3)sc2c1` was tested, and the EC50 was > 80 µM (inactive).
For `CC1CN(S(=O)(=O)c2ccc(NC(=O)c3ccco3)cc2)CC(C)O1` (stereo unspecified), the EC50 was > 80 µM (inactive).
`O=C(Nc1nc2c(Cl)cc(Cl)cc2s1)c1ccccn1` was tested, and the EC50 was > 80 µM (inactive).
In the case of `O=C(Nc1ccc(S(=O)(=O)N2CCOCC2)cc1)c1ccco1`, the EC50 is reported as > 80 µM (inactive).
`O=C(Nc1nc2ccccc2s1)c1ccncc1` was tested, and the EC50 was > 80 µM (inactive).
